Published values of several laboratories.
Compare with care: the assays were run in different laboratories.
Method: competition with immobilised ligand
JAK2 JH1: Tyrosine-protein kinase JAK2, JH1 (JAK2, Homo sapiens, UniProt O60674)

SMILES	target	test	conditions	remaining binding
O=C(NS(=O)(=O)c1ccc(NCC2CCOCC2)c([N+](=O)[O-])c1)c1ccc(N2CCN(Cc3ccc(C(F)(F)F)cc3-c3ccc(Cl)cc3)CC2)cc1Oc1cnc2[nH]ccc2c1	JAK2 JH1	cell-free assay	1 µM	90%
CC1CCCN1c1nccc(-c2cnn3ncccc23)n1 (stereo not shown)	JAK2 JH1	cell-free assay	1 µM	98%
COc1ccc2c(O[C@@H]3C[C@H]4C(=O)N[C@]5(C(=O)O)CC5/C=C\CCCCC[C@H](NC(=O)OC5CCCC5)C(=O)N4C3)cc(-c3csc(NC(=O)C(C)C)n3)nc2c1C (stereo partly shown)	JAK2 JH1	cell-free assay	1 µM	64%
CCN1CCN(Cc2ccc(C(=O)Nc3ccc(C)c(Oc4ccc5c(c4)CC(=O)N5)c3)cc2C(F)(F)F)CC1	JAK2 JH1	binding	1 µM	91%
Nc1ncc2c(n1)-c1c([nH]c3ccc(C#CC4CC4)cc13)CCCC2	JAK2 JH1	binding	1 µM	80%
Cc1cnc(Nc2ccc(C(=O)N3CCC(N4CCCC4)CC3)cc2)nc1-c1cc2ccccc2s1	JAK2 JH1	binding	1 µM	0%
c1cncc(-c2cccc(Nc3nccc(NC4CCCCC4)n3)c2)c1	JAK2 JH1	binding	10 µM	0.05%
O=C(c1ccc(Nc2ncc(Cl)c(-c3ccc(Cl)s3)n2)cc1)N1CCC(N2CCCC2)CC1	JAK2 JH1	binding	1 µM	1.3%
CN(C)c1nccc(-c2cnc3ncccn23)n1	JAK2 JH1	cell-free assay	1 µM	80%
CCc1ccccc1C(=O)Nc1n[nH]c2c(C)c(F)c(C3C(C#N)=C(C)N(C)C(C)=C3C#N)cc12	JAK2 JH1	cell-free assay	1 µM	100%
CNC(=O)[C@@H]1CC[C@@H](n2c(-c3ccc4cnccc4c3)nc3ccc(C(=O)NCc4cccc(C(N)=O)c4)cc32)C1	JAK2 JH1	binding	1 µM	100%
O=C(Nc1c[nH]nc1C(=O)NC1CCNCC1)c1cc(F)cc(F)c1	JAK2 JH1	binding	1 µM	100%
Cn1nc(C(F)(F)F)cc1-c1cnc(N2CCc3cc(S(=O)(=O)Nc4c(F)cc(Cl)cc4F)cc(N4CCCC4=O)c32)nc1	JAK2 JH1	cell-free assay	1 µM	82%
O=C(c1ccc(Nc2ncc(Cl)c(-c3cc4ccccc4s3)n2)cc1)N1CCC(N2CCCC2)CC1	JAK2 JH1	binding	1 µM	0%
Cc1cnn2ncc(-c3ccnc(N(C)C)n3)c2c1	JAK2 JH1	cell-free assay	1 µM	93%
C[C@@H]1CN(c2ccc3ncc(-c4ccc5[nH]nc(C6CC6)c5c4)n3n2)C[C@H](C)O1	Tyrosine-protein kinase JAK2 (JAK2, Homo sapiens, UniProt O60674)	binding	50 nM	100%
COc1cnc(Nc2cccc(S(N)(=O)=O)c2)nc1N1CCN(c2ccccc2)C(=O)C1	JAK2 JH1	binding	1 µM	6.1%
C[C@H](c1cccc(C#N)c1)n1cc(Cl)cc(C(N)=O)c1=N	JAK2 JH1	cell-free assay	1 µM	100%
N#Cc1ccccc1CSc1nnc2c(n1)[nH]c1ccccc12	JAK2 JH1	binding	10 µM	100%
